The source of these data is ChEMBL document CHEMBL3244172, “Easily hydrolyzable, water-soluble derivatives of (+/-)-alpha-5-[1-(indol-3-yl)ethyl]-2-methylamino-delta2-thiazoline-4-one, a novel antiviral compound” (J Med Chem, 1979).

In data set [1] the test system is Influenza A virus. As to the kind of experiment: Antiviral activity against Influenza A virus Port Chalmers/1/73 (H3N2) infected in ferret assessed as reduction in viral excretion by measuring hemagglutination units per ml at 8 mg/kg administered intranasally 7 times on day 0 and 9 times on day 1 to day 3 measured on day 4 relative to untreated control. The format is functional. The gist of the method:
(§1)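 Ferrets (700–1500 g, groups of three, untreated control group) were infected intranasally on day 0. Unanaesthetized animals received 0.2 mL of a 50 mg/mL solution in distilled water intranasally, from 2 h post-infection, hourly: 7 doses on day 0 and 9 daily on days +1 to +3. Nasal washings were titrated for hemagglutination with 0.5% washed chicken erythrocytes (HAU/mL) on days +2 to +4.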

Data set [2] has as its system Mustela putorius furo. As to the kind of experiment: Toxicity in ferret infected with Influenza A virus Port Chalmers/1/73 (H3N2) assessed as change in body weight at 8 mg/kg administered intranasally 7 times on day 0 and 9 times on day 1 to day 3 measured after 7 days relative to untreated control. It counts as organism-based. Also noted: dose 8 mg/kg. Particulars: in vivo, inhaled_or_intranasal, 168 h. In outline: (§2)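 Infected ferrets (700–1500 g, groups of three, untreated controls) were dosed intranasally each hour with 0.2 mL of a 50 mg/mL solution in distilled water: 7 doses on day 0 and 9 on days +1 to +3. Body weight was recorded throughout and expressed as % change.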

In data set [3] the test system is Influenza A virus. Kind of data set: Antiviral activity against Influenza A virus Port Chalmers/1/73 (H3N2) infected in ferret assessed as reduction in viral excretion by measuring hemagglutination units per ml at 16 mg/kg administered intranasally 7 times on day 0 and 9 times on day 1 to day 3 measured on day 3 relative to untreated control. The format is functional. In outline: as §1

In data set [4] the test system is Influenza A virus. As to the kind of experiment: Antiviral activity against Influenza A virus Port Chalmers/1/73 (H3N2) infected in ferret assessed as reduction in viral excretion by measuring hemagglutination units per ml at 8 mg/kg administered intranasally 7 times on day 0 and 9 times on day 1 to day 2 measured on day 2 relative to untreated control. It counts as functional. In outline:
as §1

Data set [5] deals with Influenza A virus. Kind of data set: Antiviral activity against Influenza A virus Port Chalmers/1/73 (H3N2) infected in ferret assessed as reduction in viral excretion by measuring hemagglutination units per ml at 13 mg/kg administered intranasally 7 times on day 0 and 9 times on day 1 to day 2 measured on day 2 relative to untreated control. The format is functional. In outline:
as §1

Data set [6] concerns Mustela putorius furo. Kind of data set: Toxicity in ferret infected with Influenza A virus Port Chalmers/1/73 (H3N2) assessed as change in body weight at 13 mg/kg administered intranasally 7 times on day 0 and 9 times on day 1 to day 3 measured after 7 days relative to untreated control. Also noted: dose 13 mg/kg. It counts as organism-based. Particulars: in vivo, inhaled_or_intranasal, 168 h. In outline: as §2

Data set [7] has as its system Influenza A virus. Kind of data set: Antiviral activity against Influenza A virus Port Chalmers/1/73 (H3N2) infected in ferret assessed as reduction in viral excretion by measuring hemagglutination units per ml at 16 mg/kg administered intranasally 7 times on day 0 and 9 times on day 1 to day 2 measured on day 2 relative to untreated control. It counts as functional. In outline:
as §1

Data set [8] in a line: Stability in unbuffered aqueous solutions at pH >6 assessed as compound decarboxylation. The format is physicochemical.
Data set [9] is described as follows: Stability in unbuffered aqueous solutions at pH >6 assessed as compound hydrolysis. Particulars: unbuffered aqueous solution. It counts as physicochemical.
The subject of data set [10] is Mustela putorius furo. Kind of data set: Toxicity in ferret infected with Influenza A virus Port Chalmers/1/73 (H3N2) assessed as change in body weight at 16 mg/kg administered intranasally 7 times on day 0 and 9 times on day 1 to day 3 measured after 7 days relative to untreated control. Also noted: dose 16 mg/kg. The format is organism-based. Conditions: in vivo, inhaled_or_intranasal, 168 h. The gist of the method:
as §2

In data set [11] the test system is Influenza A virus. As to the kind of experiment: Antiviral activity against Influenza A virus Port Chalmers/1/73 (H3N2) infected in ferret assessed as reduction in viral excretion by measuring hemagglutination units per ml at 13 mg/kg administered intranasally 7 times on day 0 and 9 times on day 1 to day 3 measured on day 4 relative to untreated control. It counts as functional. The gist of the method: as §1

Data set [12] relates to Influenza A virus. Kind of data set: Antiviral activity against Influenza A virus Port Chalmers/1/73 (H3N2) infected in ferret assessed as reduction in rectal temperature at 8 to 16 mg/kg administered intranasally 7 times on day 0 and 9 times on day 1 to day 3 relative to untreated control. It counts as functional. Particulars: dose mg/kg 8-16. In outline: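 Infected ferrets (700–1500 g, groups of three, untreated controls) received hourly intranasal 0.2 mL of a 50 mg/mL aqueous solution: 7 doses on day 0 and 9 on days +1 to +3. Rectal temperature was recorded and readings >39.5 °C and >40.0 °C were counted on days +1 to +4.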

The test system of data set [13] is Influenza A virus. Kind of data set: Antiviral activity against Influenza A virus Port Chalmers/1/73 (H3N2) infected in ferret assessed as reduction in viral excretion by measuring hemagglutination units per ml at 16 mg/kg administered intranasally 7 times on day 0 and 9 times on day 1 to day 3 measured on day 4 relative to untreated control. The format is functional. The gist of the method:
as §1

Data set [14] deals with Influenza A virus. As to the kind of experiment: Antiviral activity against Influenza A virus Port Chalmers/1/73 (H3N2) infected in ferret assessed as reduction in viral excretion by measuring hemagglutination units per ml at 13 mg/kg administered intranasally 7 times on day 0 and 9 times on day 1 to day 3 measured on day 3 relative to untreated control. The format is functional. The gist of the method:
as §1

Data set [15] can be described thus: Solubility in water. The format is physicochemical. Conditions: buffer.
Data set [16] relates to Influenza A virus. As to the kind of experiment: Antiviral activity against Influenza A virus Port Chalmers/1/73 (H3N2) infected in ferret assessed as reduction in viral excretion by measuring hemagglutination units per ml at 14 mg/kg administered intranasally 7 times on day 0 and 9 times on day 1 to day 2 measured on day 2 relative to untreated control. The format is functional. In outline: as §1

Data set [17] deals with Influenza A virus. As to the kind of experiment: Antiviral activity against Influenza A virus Port Chalmers/1/73 (H3N2) infected in ferret assessed as reduction in viral excretion by measuring hemagglutination units per ml at 7 mg/kg administered intranasally 7 times on day 0 and 9 times on day 1 to day 2 measured on day 2 relative to untreated control. It counts as functional. The gist of the method:
as §1

In data set [18] the test system is Influenza A virus. Kind of data set: Antiviral activity against Influenza A virus Port Chalmers/1/73 (H3N2) infected in ferret assessed as reduction in viral excretion by measuring hemagglutination units per ml at 7 mg/kg administered intranasally 7 times on day 0 and 9 times on day 1 to day 3 measured on day 4 relative to untreated control. The format is functional. In outline: as §1

The test system of data set [19] is Influenza A virus. Kind of data set: Antiviral activity against Influenza A virus Port Chalmers/1/73 (H3N2) infected in ferret assessed as reduction in viral excretion by measuring hemagglutination units per ml at 14 mg/kg administered intranasally 7 times on day 0 and 9 times on day 1 to day 3 measured on day 4 relative to untreated control. It counts as functional. In outline: as §1

Data set [20] relates to Influenza A virus. As to the kind of experiment: Antiviral activity against Influenza A virus Port Chalmers/1/73 (H3N2) infected in MDCK cells assessed as plaque reduction after 3 days by agar diffusion method. The format is functional. The gist of the method: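 Plaque reduction: varying compound concentrations were put in the agar overlay above infected monolayers. Coxsackie B1/HeLa was incubated 42 h at 37 °C; influenza/MDCK 3 days at 33 °C. PDD50 is the lowest concentration giving ≥50% fewer plaques than untreated controls.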

In data set [21] the test system is Influenza A virus. As to the kind of experiment: Antiviral activity against Influenza A virus Port Chalmers/1/73 (H3N2) infected in ferret assessed as reduction in viral excretion by measuring hemagglutination units per ml at 7 mg/kg administered intranasally 7 times on day 0 and 9 times on day 1 to day 3 measured on day 3 relative to untreated control. It counts as functional. In outline: as §1

For data set [22], the system named is Mustela putorius furo. As to the kind of experiment: Toxicity in ferret infected with Influenza A virus Port Chalmers/1/73 (H3N2) assessed as change in body weight at 14 mg/kg administered intranasally 7 times on day 0 and 9 times on day 1 to day 3 measured after 7 days relative to untreated control. It counts as organism-based. Details: dose 14 mg/kg. Particulars: in vivo, inhaled_or_intranasal, 168 h. In outline: as §2

Data set [23] has as its system Mustela putorius furo. Kind of data set: Toxicity in ferret infected with Influenza A virus Port Chalmers/1/73 (H3N2) assessed as change in body weight at 7 mg/kg administered intranasally 7 times on day 0 and 9 times on day 1 to day 3 measured after 7 days relative to untreated control. It counts as organism-based. Details: dose 7 mg/kg. Particulars: in vivo, inhaled_or_intranasal, 168 h. In outline: as §2

Data set [24] concerns Influenza A virus. Kind of data set: Antiviral activity against Influenza A virus Port Chalmers/1/73 (H3N2) infected in ferret assessed as reduction in rectal temperature at 7 to 14 mg/kg administered intranasally 7 times on day 0 and 9 times on day 1 to day 3 relative to untreated control. The format is functional. Particulars: dose mg/kg 7-14. The gist of the method: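 Ferrets (700–1500 g), three per group, infected intranasally on day 0 with influenza A/Port Chalmers/1/73 (H3N2). Dosed 0.2 mL of 50 mg/mL solution in distilled water by intranasal instillation, unanaesthetized, starting 2 h post-infection and repeated hourly. Untreated and ribavirin-treated groups served as controls. Rectal temperature readings >39.5 °C and >40.0 °C were counted on days +1 to +4.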

The subject of data set [25] is Influenza A virus. Kind of data set: Antiviral activity against Influenza A virus Port Chalmers/1/73 (H3N2) infected in MDCK cells at 1 mg/ml by agar diffusion method. Particulars: read-out: DIZ. It counts as functional. The gist of the method:
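Agar diffusion: compounds were diluted to 1 mg/mL in Eagle's MEM from stocks of 10 mg/mL in water or 100 mg/mL in DMSO. 0.02 mL went into 6 mm wells cut in the agar overlay above infected monolayers (influenza in MDCK, Coxsackie B1 in HeLa). Read-out was the diameter (mm) of the plaque-free inhibition zone around each well.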
(In general: A growth-free zone around the sample is the usual read-out of agar diffusion tests.)

Data set [26] has as its system Influenza A virus. As to the kind of experiment: Antiviral activity against Influenza A virus Port Chalmers/1/73 (H3N2) infected in ferret assessed as reduction in viral excretion by measuring hemagglutination units per ml at 14 mg/kg administered intranasally 7 times on day 0 and 9 times on day 1 to day 3 measured on day 3 relative to untreated control. The format is functional. In outline: as §1

Data set [27] is described as follows: Cytotoxicity against MDCK cells infected with Influenza A virus Port Chalmers/1/73 (H3N2) after 3 days by carbol fuchsin staining-based assay. It counts as cell-based, Canis lupus familiaris. Conditions: dog. The gist of the method:
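MDCK monolayers infected with influenza had compound in the agar overlay and were incubated 3 days at 33 °C. Monolayers were stained with carbol fuchsin or neutral red. MCC is the lowest concentration causing morphological cell abnormalities.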

In the case of `CNC1=NC(=O)C(C(C)c2cn(C(=O)OCC(C)(C)N(C)C)c3ccccc23)S1.Cl` (racemic), the Activity in data set [1] is under 4 HAU/ml; in data set [2] it was -0.4%; in data set [3], under 4 HAU/ml; in data set [4] it was under 4 HAU/ml; in data set [5], under 4 HAU/ml; in data set [6] it was -3.3%. Also, the Activity in [7] is under 4 HAU/ml; in [10], -3.2%; in data set [11], under 4 HAU/ml; in [13], under 4 HAU/ml; in [14], under 4 HAU/ml. The Stability entry in data set [8] and in [9] was “Unstable” throughout. Also, in [12], the T is over 40 °C. Further, in data set [15], the solubility entry is given as “soluble”.
As to `NC(=O)c1ncn([C@@H]2O[C@H](CO)[C@@H](O)[C@H]2O)n1` [RIBAVIRIN], the Activity is under 4 HAU/ml in data set [16]; under 4 HAU/ml in data set [5]; -20.1% in data set [6]; under 4 HAU/ml in data set [17]; under 4 HAU/ml in data set [18]; under 4 HAU/ml in data set [11]. The Activity in data set [19] is given as under 4 HAU/ml; in data set [21] it was under 4 HAU/ml; in data set [22], -22.2%; in data set [23], -4.5%; in data set [14] it was 12 HAU/ml; in [26] it was under 4 HAU/ml. The PDD50 in data set [20] was 2 µg/mL. Besides, in data set [24], the T was over 39.5 °C. Moreover, in data set [25], the zone of inhibition at 1000 µg/mL stood at 30 mm. The same molecule registered an MCC at 72 h in [27] of over 100 µg/mL.
